Screening results deposited in PubChem by several laboratories.
The list is not random: actives were taken first. Their share in the collection is about 29%.
CYP2C19 act = increases human CYP2C19 enzyme activity | P33261 | 96,000 tested, under 10 active | recombinant CYP2C19, luciferin-H EGE luminescence; stronger effect = higher value; 0 = fully inhibited enzyme, 1 = untreated enzyme | activation factor at 5 µM;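 active means activation factor of at least 2 at 5 µM in the primary screen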
Target sequence (P33261 whole entry, looked up): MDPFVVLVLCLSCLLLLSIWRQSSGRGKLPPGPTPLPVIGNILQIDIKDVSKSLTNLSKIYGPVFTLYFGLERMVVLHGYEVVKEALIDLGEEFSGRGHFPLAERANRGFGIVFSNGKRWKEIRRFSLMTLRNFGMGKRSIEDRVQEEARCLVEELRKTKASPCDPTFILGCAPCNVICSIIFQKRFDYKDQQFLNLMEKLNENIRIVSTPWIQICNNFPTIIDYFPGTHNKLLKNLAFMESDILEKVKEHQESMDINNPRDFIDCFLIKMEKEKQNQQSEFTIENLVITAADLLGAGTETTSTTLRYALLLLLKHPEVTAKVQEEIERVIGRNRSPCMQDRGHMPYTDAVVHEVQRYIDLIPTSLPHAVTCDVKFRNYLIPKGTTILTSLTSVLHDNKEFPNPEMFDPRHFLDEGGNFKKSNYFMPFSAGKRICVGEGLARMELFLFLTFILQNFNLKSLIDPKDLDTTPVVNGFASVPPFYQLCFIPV
CYP2C19 inhib = blocks human cytochrome P450 2C19; P33261; AID 778; 96,000 compounds, 21% hits; inhibition, % at 5 µM; CYP2C19 Supersomes, luciferin-H EGE luminescence, 30 min;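 active means CYP2C19 inhibition above a set limit at 5 µM in the primary screen, cut at about 50% in these data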
CYP2C9 inhib = inhibitors of human CYP2C9; CYP2C9 Supersomes, luciferin-H conversion, luminescence; 96,000 compounds, 20% hits; inhibition, % at 5 µM;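 active means blocking of liver enzyme CYP2C9 beyond about 50% at 5 µM, limit read from the data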
CYP2C9 act = CYP2C9 (human) activation; recombinant CYP2C9, luciferin-H conversion, luminescence; stronger effect = higher value; factor 1 = untreated enzyme, 0 = blocked; P11712; activation factor at 5 µM; 96,000 compounds, 1.4% hits;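 active means activation factor of 2 or more for CYP2C9 at a 5 µM dose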
tolC growth inh = growth inhibitors of E. coli BW25113 tolC mutant; AID 573; 65,000 compounds, 2.2% hits; growth inhibition, % at 10 µM (by protocol); OD615;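 active means growth inhibition at or above a cutoff equal to the mean over every tested compound plus 3 SD, cut at about 60% in these data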;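 further: growth measured after 20 h incubation at 37 °C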
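Test system: E. coli BW25113 ΔtolC::kan bacteria | Medium: Kanamycin-containing LB broth (50 µg/mL) | Dosing: One dose of 10 µM final | Times: 20 h incubation with compound, 37 °C | Detection: Optical density read at 615 nm | Read-out basis: Percent growth inhibition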
Ecoli WT expand = growth inhibitors of E. coli BW25113 wild type; OD600 absorbance; growth inhibition, % at 100 µM; 98,000 compounds, 0.15% hits;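 active means growth inhibition above about 50% at one test dose, limit read from the data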;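 further: growth measured after 20 h incubation at 37 °C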
Of the large screens only hits and unclear results are named; the others gave an inactive call.

N=c1nc(N)nc2n1NC(c1ccc(F)cc1)=CS2	none
CCCCSC1(SCCCC)N=C(N)C2(C#N)C(c3ccccc3)NC(C)=C(C)C12C#N (stereo not drawn)	CYP2C19 inhib 57 (no result: tolC growth inh)
Cc1ccc(-c2n[nH]c(=S)n2C)cc1	none
CSc1ncccc1C(=O)OCc1ccc(COC(=O)c2cccnc2SC)cc1	none (no result: tolC growth inh)
COc1ccc(N2C(=O)C(Cl)=C(N(CCO)Cc3ccccc3)C2=O)cc1	CYP2C19 inhib 97, CYP2C9 inhib 98
Cc1nc(Oc2ccc(Cl)cc2)c2oc3ccccc3c2n1	none (no result: tolC growth inh)
COc1ccc(-n2c(NC(=O)c3ccc(Br)o3)c(C#N)c3nc4ccccc4nc32)cc1	CYP2C9 inhib 79 (no result: tolC growth inh)
CCNc1nnc(-c2ccncc2)s1	CYP2C19 inhib 71.2 (no result: tolC growth inh)
O=C(Nc1ccc2c(c1)OCO2)c1ccc(COc2ccc3c(c2)CCC3)o1	tolC growth inh 72
COc1cc(C(=O)Oc2ccccc2/C=N/NC(=O)c2ccc(Cl)cc2Cl)cc(OC)c1OC	CYP2C9 inhib 97 (no result: tolC growth inh)
CCC(C)Oc1nc2ccccc2nc1NS(=O)(=O)c1ccccc1 (stereo not drawn)	none (no result: tolC growth inh)
N#CC1=C(N)SC(N)=C(C#N)C1C1CC=CCC1 (stereo not drawn)	CYP2C19 inhib 84
COc1cccc(OCCN2CCN(c3ncnc4c3cnn4-c3ccccc3)CC2)c1	none
CCOc1ccc(CCNS(=O)(=O)c2c(C)n[nH]c2C)cc1OCC	none
OC1CCCN(c2c3c(nc4cc(-c5cccc(Cl)c5)nn24)CCC3)C1 (stereo not drawn)	none (no result: CYP2C19 act, CYP2C19 inhib, CYP2C9 inhib, CYP2C9 act)
COc1ccc(/C(O)=C/Sc2nnc(Cc3ccccc3)o2)cc1	none (no result: tolC growth inh)
CCOc1ccc(/C(O)=C2\C(=O)C(=O)N(c3cc(C)on3)C2c2ccccc2OC)cc1 (stereo not drawn)	none
Cc1[nH]nc2c1C(c1cccnc1)N(c1ccc(Br)cc1)C2=O (stereo not drawn)	none (no result: CYP2C19 act, CYP2C19 inhib, CYP2C9 inhib, CYP2C9 act, Ecoli WT expand)
O=C(NCC1CCCO1)Nc1ccccc1 (stereo not drawn)	none (no result: tolC growth inh)
CCc1ccccc1N1C(=O)C2CC(C)=C(C)CC2C1=O (stereo not drawn)	CYP2C9 inhib 51.4
Cc1cccc2nc(CSCc3ccco3)cn12	CYP2C19 inhib 64
CCn1c(SCC(=O)N2CCN(c3ccc(F)cc3)CC2)nnc1-c1ccncc1	none
COc1cccc(NC(=O)CCS(=O)(=O)c2cccs2)c1	CYP2C19 inhib 60, CYP2C9 inhib 58
Cc1nc(N)sc1-c1csc(Nc2ccccc2)n1	CYP2C19 inhib 85.0, CYP2C9 inhib 83.1
CC1CCCCN1S(=O)(=O)c1ccc2c(c1)CCN2C(=O)CCC(=O)O (stereo not drawn)	none
CC(OC(=O)c1ccncc1)C(=O)Nc1cccc(Cl)c1 (stereo not drawn)	CYP2C19 inhib 75.0, CYP2C9 inhib 63.1
O=C(CCC(=O)OCC(=O)c1cccc([N+](=O)[O-])c1)Nc1ccccc1Cl	none (no result: tolC growth inh)
N#Cc1c(-c2ccccc2)cc(-c2ccccc2)nc1SCc1nnc(-c2ccccc2)o1	CYP2C9 inhib 70 (no result: tolC growth inh)
O=C(CSc1nnc(-c2ccco2)n1Cc1ccccc1)c1ccccc1	CYP2C19 inhib 93, CYP2C9 inhib 87
CCOC(=O)C1=C(c2ccccc2)N2CCN=C2S1	none (no result: CYP2C19 act, CYP2C19 inhib, CYP2C9 inhib, CYP2C9 act, Ecoli WT expand)
O=C(Cn1cc(C(=O)c2ccco2)c2ccccc21)NCc1ccco1	none (no result: tolC growth inh)
CC(C)CNS(=O)(=O)c1ccc2c(c1)OCCO2	none (no result: tolC growth inh)
COc1ccc(NC(=O)C2CCCN2S(=O)(=O)c2ccc(F)cc2)cc1 (stereo not drawn)	CYP2C19 inhib 64, CYP2C9 inhib 93
O=C(Nc1ccc(-n2nncc2-c2ccco2)cc1)c1cccc(F)c1	CYP2C19 inhib 96, CYP2C9 inhib 72
O=C1OC(Nc2ccc(Br)cc2F)c2ccccc21 (stereo not drawn)	none (no result: Ecoli WT expand)
COCCn1c(-c2ccc(OC)cc2)cnc1SCC(=O)Nc1cccc2ccccc12	CYP2C19 inhib 67, CYP2C9 inhib 72 (no result: tolC growth inh)
N#Cc1c(NCCCO)nc(-c2ccccc2)c2c1CCCC2	CYP2C19 inhib 93, CYP2C9 inhib 97
CCOC(=O)C1CCCN(c2nc3ccccc3nc2C(C#N)C(=O)OC(C)COC)C1 (stereo not drawn)	none (no result: CYP2C19 act, CYP2C19 inhib, CYP2C9 inhib, CYP2C9 act, Ecoli WT expand)
CCC(Oc1ccccc1)C(=O)Nc1ccc(-c2nnc(-c3ccco3)o2)cc1 (stereo not drawn)	CYP2C19 inhib 90.4, CYP2C9 inhib 97.4, tolC growth inh 66.1
COc1cc(OC)c(NC2c3ccccc3C(=O)N2c2cc(C)ccn2)cc1Cl (stereo not drawn)	none (no result: CYP2C19 act, CYP2C19 inhib, CYP2C9 inhib, CYP2C9 act)
